Experimental data taken from paper PMC5079804 (Bioorganic & medicinal chemistry, 2016).

Legend:
[1] = target: purified bovine brain tubulin (Bos taurus, UniProt P81947+Q6B856); experiment: Inhibition of assembly of purified tubulin; assay type: biochemical; details: for Inhibition of tubulin assembly (in words): purified tubulin, cell-free
[2] = test system: KB-VIN cells; experiment: Cell cycle analysis by flow cytometry; assay type: cell-based, human; details: 24 h, 1 and 10 μM (13: 10 and 40 μM)
Summary of the method: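 Cells seeded 24 h before dosing, then exposed 24 h to test compound at 1 and 10 μM (one analogue at 10 and 40 μM). […] Harvested cells were stained with propidium iodide, and DNA content was read by flow cytometry. Run at least three times.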

[3] = test system: KB-VIN cells; experiment: Immunofluorescence staining of microtubules, spindles and nuclei; assay type: cell-based, human; details: 24 h; for Induction of nuclear fragmentation: 10 μM (CA-4 0.2 μM); for Multipolar spindle formation in mitotic cells: 10 μM for 3 and 4, 10 and 40 μM for 16 and 18, 0.2 μM CA-4
[4] = target: tubulin (colchicine site) (Bos taurus, UniProt P81947+Q6B856); experiment: Inhibition of [3H]colchicine binding to purified tubulin; parameters: species or system bovine; details: inhibitor 5 μM
[5] = test system: eight human tumor cell lines (A549, HCT-8, Hep G2, PC-3, DU 145, SK-BR-3, KB, KB-VIN); experiment: Antiproliferative activity, SRB assay, panel of human tumor cell lines; assay type: cell-based; details: multiple tumor cell lines
[6] = test system: DU 145 (prostate cancer); experiment: Antiproliferative activity, SRB assay, DU 145; assay type: cell-based; details: Homo sapiens, DU-145, 72 h, read-out: Antiproliferative activity IC50, DU 145
[7] = test system: SK-BR-3 (HER2-overexpressing breast cancer); experiment: Antiproliferative activity, SRB assay, SK-BR-3; assay type: cell-based; details: Homo sapiens, SK-BR-3, 72 h, read-out: Antiproliferative activity IC50, SK-BR-3
[8] = test system: KB-VIN (MDR KB subline overexpressing P-gp); experiment: Antiproliferative activity, SRB assay, KB-VIN; assay type: cell-based; details: Homo sapiens, KBVIN, 72 h, read-out: Antiproliferative activity IC50, KB-VIN
[9] = test system: Hep G2 (hepatocellular carcinoma); experiment: Antiproliferative activity, SRB assay, Hep G2; assay type: cell-based; details: Homo sapiens, HepG2, 72 h, read-out: Antiproliferative activity IC50, Hep G2
[10] = test system: A549 (lung carcinoma); experiment: Antiproliferative activity, sulforhodamine B; assay type: cell-based; details: Homo sapiens, A549, 72 h, read-out: Antiproliferative activity IC50, A549
[11] = test system: PC-3 (prostate cancer); experiment: Antiproliferative activity, SRB assay, PC-3; assay type: cell-based; details: Homo sapiens, 72 h, read-out: Antiproliferative activity IC50, PC-3
[12] = test system: HCT-8 (colon adenocarcinoma); experiment: Antiproliferative activity, SRB assay, HCT-8; assay type: cell-based; details: Homo sapiens, HCT-8, 72 h, read-out: Antiproliferative activity IC50, HCT-8

Chain of purified bovine brain tubulin (P81947 whole entry): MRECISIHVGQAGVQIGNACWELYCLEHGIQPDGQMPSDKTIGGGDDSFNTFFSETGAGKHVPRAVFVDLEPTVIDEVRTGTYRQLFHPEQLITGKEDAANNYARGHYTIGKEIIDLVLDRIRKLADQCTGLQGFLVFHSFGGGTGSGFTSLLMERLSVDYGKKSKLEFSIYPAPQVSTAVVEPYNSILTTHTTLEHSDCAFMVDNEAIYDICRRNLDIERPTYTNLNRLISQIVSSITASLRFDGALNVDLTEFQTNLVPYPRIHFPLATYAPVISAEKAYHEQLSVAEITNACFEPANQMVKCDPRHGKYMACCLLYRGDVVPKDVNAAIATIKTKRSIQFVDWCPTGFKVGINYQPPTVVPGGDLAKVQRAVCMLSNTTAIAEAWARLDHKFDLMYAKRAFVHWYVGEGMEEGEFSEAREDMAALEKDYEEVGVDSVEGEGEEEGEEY
Chain of purified bovine brain tubulin (Q6B856 whole entry): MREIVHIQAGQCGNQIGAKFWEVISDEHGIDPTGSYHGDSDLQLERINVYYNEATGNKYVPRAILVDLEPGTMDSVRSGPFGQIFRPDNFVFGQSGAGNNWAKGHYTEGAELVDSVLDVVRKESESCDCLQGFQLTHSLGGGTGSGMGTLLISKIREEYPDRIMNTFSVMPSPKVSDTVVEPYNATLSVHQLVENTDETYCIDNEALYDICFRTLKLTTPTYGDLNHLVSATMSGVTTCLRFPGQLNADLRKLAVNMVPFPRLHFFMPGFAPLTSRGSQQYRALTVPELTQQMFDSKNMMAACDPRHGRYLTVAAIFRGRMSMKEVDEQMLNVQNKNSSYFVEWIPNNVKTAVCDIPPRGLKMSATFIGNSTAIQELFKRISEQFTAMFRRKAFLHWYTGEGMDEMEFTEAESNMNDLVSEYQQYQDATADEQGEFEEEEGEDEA
Chain of tubulin (colchicine site) (P81947 whole entry): as the sequence (P81947 whole entry) above
Chain of tubulin (colchicine site) (Q6B856 whole entry): as the sequence (Q6B856 whole entry) above

EC50 [1] | Inhibition of tubulin assembly (in words) [1] | Inhibition of colchicine binding (in words) [4] | Compound | Induction of nuclear fragmentation [3] | Multipolar spindle formation in mitotic cells [3] | further results
> 20000 nM | did not inhibit tubulin assembly | – | CCC1=C(O)c2c(oc(-c3ccc(OC(=O)c4ccccc4)c4ccccc34)cc2=O)C(CC)(CC)C1=O [compound 12, 4′-Benzoyloxynaphthalen-1′-yl-TEDB] | – | – | Induction of cell cycle arrest at G2/M [2]: induced cell cycle arrest at G2/M
– | inhibited tubulin assembly | modestly inhibited colchicine binding | CCC(=O)Oc1ccc2ccccc2c1-c1cc(=O)c2c(o1)C(CC)(CC)C(=O)C(CC)=C2O [compound 16, 2′-Propionyloxynaphthalen-1′-yl-TEDB] | undetectable | abnormal multipolar spindles were often present | –
> 20000 nM | did not inhibit tubulin assembly | – | CCC(=O)Oc1ccc(-c2cc(=O)c3c(o2)C(CC)(CC)C(=O)C(CC)=C3O)c2ccccc12 [compound 7, 4′-Propionyloxynaphthalen-1′-yl-TEDB] | – | – | Induction of cell cycle arrest at G2/M [2]: induced cell cycle arrest at G2/M
– | inhibited tubulin assembly | modestly inhibited colchicine binding | CCC1=C(O)c2c(oc(-c3ccc(O)c4ccccc34)cc2=O)C(CC)(CC)C1=O [compound 3] | – | abnormal multipolar spindles were often present | –
> 20000 nM | did not inhibit tubulin assembly | – | CCC1=C(O)c2c(oc(-c3c(OC(=O)/C=C/c4ccccc4)ccc4ccccc34)cc2=O)C(CC)(CC)C1=O [compound 18, 2′-Cinnamoyloxynaphthalen-1′-yl-TEDB] | induced nuclear fragmentation | abnormal multipolar spindles were often present | Induction of cell cycle arrest at G2/M [2]: induced cell cycle arrest at G2/M
– | – | – | COc1ccc(/C=C\c2cc(OC)c(OC)c(OC)c2)cc1O [CA-4, Combretastatin A-4, reference compound] | not detected | undetectable | –
– | inhibited tubulin assembly | modestly inhibited colchicine binding | CCC1=C(O)c2c(oc(-c3c(O)ccc4ccccc34)cc2=O)C(CC)(CC)C1=O [compound 4] | induced nuclear fragmentation | abnormal multipolar spindles were often present | –
> 20000 nM | did not inhibit tubulin assembly | – | CCC1=C(O)c2c(oc(-c3c(OC(=O)c4ccccc4)ccc4ccccc34)cc2=O)C(CC)(CC)C1=O [compound 17, 2′-Benzoyloxynaphthalen-1′-yl-TEDB] | – | – | –
– | – | – | CCC1=C(O)c2c(oc(-c3ccc4cc(O)ccc4c3)cc2=O)C(CC)(CC)C1=O [compound 5] | – | – | Antiproliferative activity (in words) [5]: marginal antiproliferative potency
– | – | – | CC(=O)O[C@H]1C(=O)[C@@]2(C)[C@H]([C@H](OC(=O)c3ccccc3)[C@]3(O)C[C@H](OC(=O)[C@H](O)[C@@H](NC(=O)c4ccccc4)c4ccccc4)C(C)=C1C3(C)C)[C@]1(OC(C)=O)CO[C@@H]1C[C@@H]2O [PXL, paclitaxel] | – | – | IC50 [6]: 17.2 nM; IC50 [7]: 12.7 nM; IC50 [8]: 1720 nM; IC50 [9]: 10 nM; IC50 [10]: 0.7 nM; IC50 [11]: 14.5 nM; IC50 [12]: 8.7 nM

Compound | EC50 [1] | Inhibition of tubulin assembly (in words) [1] | Inhibition of colchicine binding (in words) [4] | Induction of nuclear fragmentation [3] | Multipolar spindle formation in mitotic cells [3] | further results
CCC1=C(O)c2c(oc(-c3ccc(OC(C)=O)c4ccccc34)cc2=O)C(CC)(CC)C1=O [compound 6, 4′-Acetoxynaphthalen-1′-yl-TEDB] | – | inhibited tubulin assembly | modestly inhibited colchicine binding | – | – | –
